Calls of active or inactive are those of the source. The rule behind the calls is not given here.
Columns and labels:
Escherichia coli = assay: Antibacterial activity against Escherichia coli ATCC 25922 by disk inhibition zone method; assay type: functional, organism-based
Method in brief: (§1)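 Disk inhibition zone method against the three strains. Reference antibiotics were gentamicin at 10 μg and chloramphenicol at 30 μg. Inhibition zones were compared with these disks.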

HT-29 = assay: Cytotoxicity against human HT-29 cells assessed as inhibition of cell proliferation after 72 hrs by […]; assay type: functional, cell-based
Method in brief: (§2)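 Cells were grown in D-MEM with 10% fetal calf serum plus penicillin, streptomycin and fungizone, then plated in 96-well plates. After 24 h growth they were treated from 100 μM to 10 nM, with compounds in DMSO (final DMSO 1% to 3%). MTS reagent was added at 72 h and absorbance read at 490 nm versus untreated cells. IC50 came from separate duplicate experiments.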

BL-21 = assay: (§3) Inhibition of His-tagged Escherichia coli DnaG primase expressed in Escherichia coli BL-21 cells assessed as inhibition of RNA synthesis complementary to ssDNA using rNTPs measured after 5 mins by microplate spectrofluorometer analysis
Micrococcus luteus = assay: Antibacterial activity against Micrococcus luteus ATCC 10240 by disk inhibition zone method; assay type: functional, organism-based; method in brief: as §1
MCF7 = assay: Cytotoxicity against human MCF7 cells assessed as inhibition of cell proliferation after 72 hrs by […]; assay type: functional, cell-based; method in brief: as §2
HCT-116 = assay: Cytotoxicity against human HCT116 cells assessed as inhibition of cell proliferation after 72 hrs by […]; assay type: functional, cell-based; conditions: for IC50: HCT-116, 72 h; method in brief: as §2
Bacillus subtilis = assay: Antibacterial activity against Bacillus subtilis ATCC 6633 by disk inhibition zone method; assay type: functional, organism-based; method in brief: as §1
MDA-MB-231 = assay: Cytotoxicity against human MDA231 cells assessed as inhibition of cell proliferation after 72 hrs by […]; assay type: functional, cell-based; method in brief: as §2
KB = assay: Cytotoxicity against human KB cells assessed as inhibition of cell proliferation after 72 hrs by […] assay; assay type: functional, cell-based; method in brief: as §2
[1] = as §3

| IC50 [1] [nM] | SMILES | Activity (Escherichia coli) | inhibition (HT-29) | inhibition (BL-21) | Activity (Micrococcus luteus) | inhibition (MCF7) | inhibition (HCT-116) | Activity (Bacillus subtilis) | inhibition (MDA-MB-231) | inhibition (KB) | IC50 (HCT-116) [nM] | IC50 (KB) [nM] |
| --- | --- | --- | --- | --- | --- | --- | --- | --- | --- | --- | --- | --- |
| – | CCCC/C=C/N(NC(C)=O)C(=O)CO | inactive | inactive | inactive | inactive | inactive | inactive | inactive | inactive | inactive | – | – |
| – | CCCC[C@H]1ON(C(=O)CCC2=CCOC2=O)N=C(C)O[C@H]1O (mixture of isomers) | inactive | inactive | inactive | inactive | inactive | inactive | inactive | inactive | inactive | – | – |
| – | CC(=O)O[C@@]12CO[C@@H]1C[C@H](O)[C@@]1(C)C(=O)[C@H](O)C3=C(C)[C@@H](OC(=O)[C@H](O)[C@@H](NC(=O)OC(C)(C)C)c4ccccc4)C[C@@](O)([C@@H](OC(=O)c4ccccc4)[C@H]21)C3(C)C [DOCETAXEL] | – | – | – | – | – | – | – | – | – | 50 | 0.25 |
| 700000 | CCCC/C=C\N(NC(C)=O)C(=O)C(CO)/N=[N+](\[O-])CCCCCC (configuration not stated) [GERALCIN C] | inactive | – | Dose-dependent effect | inactive | – | – | inactive | – | – | 800 | 800 |

— ChEMBL document CHEMBL2331346, “Isolation and characterization of unusual hydrazides from Streptomyces sp. impact of the cultivation support and extraction procedure” (J Nat Prod, 2013)
